The first test concerns Escherichia coli. Description: Antimicrobial activity against Escherichia coli was determined after 96 hours of incubation. The test is classed as functional. An outline of the steps:
(§1)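 Disk diffusion: cellulose disks loaded with test compound and placed on bacterial plates, with an EtOH control disk. Incubation 96 h. Read-out is the radius (mm) of the inhibition zone.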
Molecule `COc1cc(C)oc(=O)c1-c1ccc(C)cc1` showed an Activity of 20 mm.

Consider `COc1cc(C)oc(=O)c1-c1ccc(C=O)cc1`, for which the Activity worked out at 6 mm.

Regarding `CCC/C=C/c1cc(C)oc(=O)c1`, the Activity stood at 19 mm.

Molecule `COc1cc(=O)oc(C)c1-c1ccccc1` had an Activity of 6 mm.

`COc1cc(C)oc(=O)c1-c1ccc(Cl)cc1`: the Activity amounted to 18 mm.

The next test relates to Schizosaccharomyces pombe. Description: Antimicrobial activity against Schizosaccharomyces pombe was determined after 48 hours of incubation. The test is classed as functional. An outline of the steps: (§2)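 Disk diffusion on yeast plates: cellulose disks carrying test compound, with an EtOH control. Incubation 48 h. The inhibition zone radius is recorded in mm.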
As to `COc1cc(C)oc(=O)c1-c1ccc(C)cc1`, the Activity came out at 0 mm.

`COc1cc(C)oc(=O)c1-c1ccc(C=O)cc1` gave an Activity of 0 mm.

Molecule `CCC/C=C/c1cc(C)oc(=O)c1` showed an Activity of 28 mm.

As for `COc1cc(=O)oc(C)c1-c1ccccc1`, the Activity was determined as 0 mm.

As to `COc1cc(C)oc(=O)c1-c1ccc(Cl)cc1`, the Activity was 0 mm.

In the next test the test system is Candida albicans. Kind of test: Antimicrobial activity against Candida albicans was determined after 48 hours of incubation. The test is classed as functional. An outline of the steps:
as §2
`COc1cc(C)oc(=O)c1-c1ccc(C)cc1`: the Activity is 0 mm.

Consider `COc1cc(C)oc(=O)c1-c1ccc(C=O)cc1`, for which the Activity was found to be 0 mm.

As for `CCC/C=C/c1cc(C)oc(=O)c1`, the Activity is 16 mm.

Take `COc1cc(=O)oc(C)c1-c1ccccc1`: the Activity turned out to be 0 mm.

Regarding `COc1cc(C)oc(=O)c1-c1ccc(Cl)cc1`, the Activity stood at 0 mm.

Another test has as its system Saccharomyces cerevisiae. Description: Antimicrobial activity against Saccharomyces cerevisiae was determined after 48 hours of incubation. The test is classed as functional. In outline:
as §2
Molecule `COc1cc(C)oc(=O)c1-c1ccc(C)cc1` registered an Activity of 0 mm.

The molecule `COc1cc(C)oc(=O)c1-c1ccc(C=O)cc1` returned an Activity of 0 mm.

The molecule `CCC/C=C/c1cc(C)oc(=O)c1` yielded an Activity of 0 mm.

The molecule `COc1cc(=O)oc(C)c1-c1ccccc1` returned an Activity of 0 mm.

Take `COc1cc(C)oc(=O)c1-c1ccc(Cl)cc1`: the Activity is 30 mm.

Another test relates to Aspergillus niger. Kind of test: Percent growth of Aspergillus niger after 7 days of incubation. The test is classed as functional. Also on record: concentration or dose not given beside the values. An outline of the steps: (§3)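 Fungal plate assay: pyrone dissolved in absolute EtOH at 10mg/mL and pipetted 2 cm offset from the centre of the plate containing the organism. EtOH alone served as control. Growth is recorded as percentage of the organism after 72 h and after 7 days of incubation.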
`COc1cc(C)oc(=O)c1-c1ccc(C)cc1` had a Growth of 100%.

Consider `COc1cc(C)oc(=O)c1-c1ccc(C=O)cc1`, for which the Growth is over 95%.

On to `CCC/C=C/c1cc(C)oc(=O)c1`, for which the Growth is reported as 100%.

Take `COc1cc(=O)oc(C)c1-c1ccccc1`: the Growth is over 90%.

Molecule `COc1cc(C)oc(=O)c1-c1ccc(Cl)cc1` showed a Growth of 95%.

A further test relates to Botrytis cinerea. Description: Percent growth of Botrytis cinerea after 7 days of incubation. The test is classed as functional. Also on record: concentration or dose not given beside the values. An outline of the steps:
as §3
In turn, `COc1cc(C)oc(=O)c1-c1ccc(C)cc1` displayed a Growth of 100%.

In turn, `COc1cc(C)oc(=O)c1-c1ccc(C=O)cc1` showed a Growth of 100%.

`CCC/C=C/c1cc(C)oc(=O)c1`: the Growth is recorded as 100%.

Turning to `COc1cc(=O)oc(C)c1-c1ccccc1`, the Growth came out at 100%.

The molecule `COc1cc(C)oc(=O)c1-c1ccc(Cl)cc1` came in with a Growth of 100%.

The subject of another test is Staphylococcus aureus. Description: Antimicrobial activity against Staphylococcus aureus was determined after 96 hours of incubation. The test is classed as functional. In outline:
as §1
Regarding `COc1cc(C)oc(=O)c1-c1ccc(C)cc1`, the Activity was 0 mm.

In turn, `COc1cc(C)oc(=O)c1-c1ccc(C=O)cc1` returned an Activity of 0 mm.

`CCC/C=C/c1cc(C)oc(=O)c1` yielded an Activity of 20 mm.

In the case of `COc1cc(=O)oc(C)c1-c1ccccc1`, the Activity was 0 mm.

Turning to `COc1cc(C)oc(=O)c1-c1ccc(Cl)cc1`, the Activity was determined as 0 mm.

In another test the test system is Globisporangium ultimum. Description: Percent growth of Pythium ultimum after 72 hours of incubation. The test is classed as functional. Also on record: concentration or dose not given beside the values. In outline: as §3
`COc1cc(C)oc(=O)c1-c1ccc(C)cc1`: the Growth was 100%.

Regarding `COc1cc(C)oc(=O)c1-c1ccc(C=O)cc1`, the Growth is reported as 100%.

The molecule `CCC/C=C/c1cc(C)oc(=O)c1` came in with a Growth of 100%.

In turn, `COc1cc(C)oc(=O)c1-c1ccc(Cl)cc1` displayed a Growth of 100%.

The next test concerns Globisporangium ultimum. Description: Percent growth of Pythium ultimum after 7 days of incubation. The test is classed as functional. Also on record: concentration or dose not given beside the values. An outline of the steps:
as §3
In the case of `COc1cc(C)oc(=O)c1-c1ccc(C)cc1`, the Growth stood at 100%.

The molecule `COc1cc(C)oc(=O)c1-c1ccc(C=O)cc1` had a Growth of 100%.

`CCC/C=C/c1cc(C)oc(=O)c1` yielded a Growth of 100%.

Molecule `COc1cc(C)oc(=O)c1-c1ccc(Cl)cc1` showed a Growth of 100%.

The subject of a further test is Botrytis cinerea. Kind of test: Percent growth of Botrytis cinerea after 72 hours of incubation. Further details: concentration or dose not given beside the values. The test is classed as functional. In outline: as §3
With `COc1cc(C)oc(=O)c1-c1ccc(C)cc1`, the Growth is listed as 58%.

Molecule `COc1cc(C)oc(=O)c1-c1ccc(C=O)cc1` had a Growth of 65%.

Turning to `CCC/C=C/c1cc(C)oc(=O)c1`, the Growth is given as 47%.

As to `COc1cc(=O)oc(C)c1-c1ccccc1`, the Growth is given as 47%.

With `COc1cc(C)oc(=O)c1-c1ccc(Cl)cc1`, the Growth is 58%.

For the next test, the system named is Fusarium oxysporum. Kind of test: Percent growth of Fusarium oxysporum after 7 days of incubation. The test is classed as functional. Further details: concentration or dose not given beside the values. An outline of the steps: as §3
As for `COc1cc(C)oc(=O)c1-c1ccc(C)cc1`, the Growth is reported as 60%.

On to `COc1cc(C)oc(=O)c1-c1ccc(C=O)cc1`, for which the Growth is 60%.

In turn, `CCC/C=C/c1cc(C)oc(=O)c1` displayed a Growth of 45%.

`COc1cc(=O)oc(C)c1-c1ccccc1` had a Growth of 51%.

`COc1cc(C)oc(=O)c1-c1ccc(Cl)cc1` gave a Growth of 60%.

The test system of a further test is Thanatephorus cucumeris. Kind of test: Percent growth of Rhizoctonia solani after 72 hours of incubation. The test is classed as functional. Further details: concentration or dose not given beside the values. An outline of the steps: as §3
As to `COc1cc(C)oc(=O)c1-c1ccc(C)cc1`, the Growth turned out to be 55%.

Turning to `COc1cc(C)oc(=O)c1-c1ccc(C=O)cc1`, the Growth is 79%.

In turn, `CCC/C=C/c1cc(C)oc(=O)c1` gave a Growth of 49%.

`COc1cc(=O)oc(C)c1-c1ccccc1` yielded a Growth of 67%.

Regarding `COc1cc(C)oc(=O)c1-c1ccc(Cl)cc1`, the Growth stood at 51%.

For the next test, the system named is Thanatephorus cucumeris. Description: Percent growth of Rhizoctonia solani after 7 days of incubation. Also on record: concentration or dose not given beside the values. The test is classed as functional. An outline of the steps:
as §3
In the case of `COc1cc(C)oc(=O)c1-c1ccc(C)cc1`, the Growth was 100%.

As for `COc1cc(C)oc(=O)c1-c1ccc(C=O)cc1`, the Growth came to 100%.

Molecule `CCC/C=C/c1cc(C)oc(=O)c1` displayed a Growth of 100%.

The molecule `COc1cc(=O)oc(C)c1-c1ccccc1` gave a Growth of 100%.

Take `COc1cc(C)oc(=O)c1-c1ccc(Cl)cc1`: the Growth turned out to be 100%.

Another test deals with Fusarium oxysporum. Description: Percent growth of Fusarium oxysporum after 72 hours of incubation. Also on record: concentration or dose not given beside the values. The test is classed as functional. An outline of the steps:
as §3
For `COc1cc(C)oc(=O)c1-c1ccc(C)cc1`, the Growth is 11%.

Molecule `COc1cc(C)oc(=O)c1-c1ccc(C=O)cc1` yielded a Growth of 11%.

`CCC/C=C/c1cc(C)oc(=O)c1` yielded a Growth of 5%.

Take `COc1cc(=O)oc(C)c1-c1ccccc1`: the Growth was determined as 12%.

Turning to `COc1cc(C)oc(=O)c1-c1ccc(Cl)cc1`, the Growth is recorded as 8%.

In another test the test system is Bacillus subtilis. Description: Antimicrobial activity against Bacillus subtilis was determined after 96 hours of incubation. The test is classed as functional. In outline:
as §1
For `COc1cc(C)oc(=O)c1-c1ccc(C)cc1`, the Activity is 16 mm.

Take `COc1cc(C)oc(=O)c1-c1ccc(C=O)cc1`: the Activity came out at 6 mm.

`CCC/C=C/c1cc(C)oc(=O)c1` had an Activity of 16 mm.

On to `COc1cc(=O)oc(C)c1-c1ccccc1`, for which the Activity stood at 6 mm.

`COc1cc(C)oc(=O)c1-c1ccc(Cl)cc1` registered an Activity of 17 mm.

For the next test, the system named is Aspergillus niger. Kind of test: Percent growth of Aspergillus niger after 72 hours of incubation. The test is classed as functional. Further details: concentration or dose not given beside the values. An outline of the steps:
as §3
For the molecule `COc1cc(C)oc(=O)c1-c1ccc(C)cc1`, the Growth is listed as over 95%.

In turn, `COc1cc(C)oc(=O)c1-c1ccc(C=O)cc1` had a Growth of 83%.

Turning to `CCC/C=C/c1cc(C)oc(=O)c1`, the Growth is reported as over 95%.

Molecule `COc1cc(=O)oc(C)c1-c1ccccc1` registered a Growth of 71%.

`COc1cc(C)oc(=O)c1-c1ccc(Cl)cc1` gave a Growth of over 95%.

The values are drawn from ChEMBL document CHEMBL1136151, “Suzuki cross-coupling approaches to the synthesis of bioactive 3-substituted and 5-substituted-4-methoxy-6-methyl-2-pyrones” (Bioorg Med Chem Lett, 2003).
